Most compounds without a hit are left out; they make up all but 3.1% or so of the library.
GPR7 antag: human neuropeptides B/W receptor 1 antagonism. P48145. GPR7-expressing cells, fluorescence antagonist assay. inhibition, % at 4.4 µM. 1.1% of 290,000 active; in the data active = inhibition above about 16%, passing the limit was not always enough;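 also: cells stimulated with the agonist NPW; 0% = agonist with vehicle and 100% = vehicle without agonist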
GalR3 antagonist: antagonists of human GalR3; O60755; 0.44% of 360,000 active; HEK293 GalR3-CNG cAMP membrane potential fluorescence; galR3 body fused to GalR1 C-terminus; inhibition, % at 3 µM;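 active = inhibition above the screen-wide average plus 3 SD, cut at about 13% in these data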;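 also: forskolin and galanin both at EC90 stimulate the cells; cAMP rise reported by CNG channel membrane potential dye signal; 0% = forskolin plus galanin with DMSO and 100% = forskolin alone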
CHO parental Ca: counter-screen for OX1R antagonists: effect in parental CHO cells. parental CHO-K1, ATP-induced calcium, Fluo-8 fluorescence. 0.63% of 330,000 active. inhibition, % at 5.6 µM. AID 463079;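 active = inhibition above that plate's mean sample inhibition plus 3 SD, cut at about 26% in these data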;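 also: 0% = ATP-challenged DMSO wells and 100% = DMSO wells without ATP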
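test system = CHO parental line | reagent = ATP stimulus | measured by = intracellular calcium via Fluo-8 no-wash fluorescent dye | control set = ATP and no-ATP DMSO wells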
OX1R antag-1: OX1R (human) antagonism; O43613; OX1R-expressing cells, FRET antagonist read-out; inhibition, % at 6.6 µM; 1.8% of 330,000 active; AID 485270; in the data active = inhibition mostly above about 38%, no sharp cut-off; inactive = mostly below about 40%;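 also: 0% = agonist challenge alone and 100% = reference antagonist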
Target sequence (O43613 whole entry, looked up): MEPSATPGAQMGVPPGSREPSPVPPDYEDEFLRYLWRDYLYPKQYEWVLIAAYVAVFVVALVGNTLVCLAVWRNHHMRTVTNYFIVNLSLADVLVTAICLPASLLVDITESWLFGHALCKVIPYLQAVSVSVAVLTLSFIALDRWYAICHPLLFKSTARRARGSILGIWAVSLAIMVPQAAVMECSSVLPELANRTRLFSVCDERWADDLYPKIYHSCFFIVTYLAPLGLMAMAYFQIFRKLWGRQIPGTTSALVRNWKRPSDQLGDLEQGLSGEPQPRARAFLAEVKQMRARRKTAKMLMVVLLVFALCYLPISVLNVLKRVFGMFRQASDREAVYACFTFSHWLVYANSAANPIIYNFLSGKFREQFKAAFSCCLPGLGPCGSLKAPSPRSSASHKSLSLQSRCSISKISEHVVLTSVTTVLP
OX1R antag-2: antagonists of human orexin 1 receptor | CHO/OX1R cells, Fluo-8 calcium fluorescence, orexin A | AID 434989 | 0.43% of 330,000 active | inhibition, % at 5 µM | O43613;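 active = inhibition above its plate's threshold, mean inhibition of all tested compounds on the plate plus 3 SD, cut at about 37% in these data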;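 also: 0% = orexin A challenge wells and 100% = SB-334867-A antagonist wells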
GPR7 antag cf: human GPR7 antagonism, confirmation assay | inhibition, % at 4.4 µM | AID 1952 | 52% of 2,400 active | GPR7-expressing cells, calcium fluorescence antagonist mode | shares compounds with GPR7 antag; in the data active = inhibition above about 24%;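 also: stimulated with the GPR7 agonist NPW; 0% = agonist plus vehicle and 100% = vehicle alone without agonist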
MCHR1 antagonist: MCHR1 (human) antagonism in GPR7 counter-screen. MCHR1-expressing cells, fluorescence antagonist assay. 62% of 2,400 active. AID 2148. shares compounds with GPR7 antag. inhibition, % at 4.4 µM; in the data active = inhibition above about 22%;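 also: 0% = vehicle with agonist and 100% = vehicle without agonist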
Active calls of the source: *; nt = not tested or not shown.

SMILES	GPR7 antag	GalR3 antagonist	CHO parental Ca	OX1R antag-1	OX1R antag-2	GPR7 antag cf	MCHR1 antagonist
C[C@@H](C(=O)NCCc1ccccc1)N1C(=O)N2CCc3c([nH]c4ccccc34)[C@@]2(C)C1=O	24*	-4	-17	15	-22	16	27*
O=C(COc1ccccc1F)N1CCc2ccccc2C1	26*	1	-2	-1	-17	34*	35*
Cc1noc(C)c1CSCC(=O)Nc1ccccc1N1CCCCC1	nt	nt	-36	22	-42	nt	nt
Cc1ccc(C2CC(C(F)F)n3ncc(C(=O)Nc4c(C)nn(Cc5c(F)cccc5Cl)c4C)c3N2)cc1 (stereo unspecified)	24*	-2	18	9	0	56*	27*
N#Cc1ccccc1S(=O)(=O)N1CCN(C(=O)Cc2coc3cc(O)ccc23)CC1	nt	-2	-9	3	-13	nt	nt
Cc1cccnc1Nc1ncnc(N)c1[N+](=O)[O-]	-1	-4	1	13	-7	nt	nt
CCOc1ccc(N/C(=N/c2nc(C)cc(C)n2)NC(=O)CC)cc1	21*	-2	-16	3	-19	1	8
Cc1nnc(N2C(=O)c3cccc4c([N+](=O)[O-])ccc(c34)C2=O)s1	28*	-7	12	42*	10	33*	51*
COc1ccc(OC)c(N(C(=O)c2ccco2)C(C(=O)NC2CCCC2)c2cc(OC)c(OC)c(OC)c2)c1 (stereo unspecified)	32*	-11	-16	30	-16	23	8
COC(=O)c1cc2c(c3c4cc(F)ccc4n(S(=O)(=O)c4cccc(C)c4)c13)C(=O)N(Cc1ccc(N(C)C)cc1)C2	nt	-4	nt	nt	nt	nt	nt
CCOc1ccc([N+](=O)[O-])c(N)c1	28*	0	-7	16	7	4	5
Cc1ccc(-n2cc(CCCCCCCCC(=O)O)nn2)cc1	3	-6	-8	13	-12	nt	nt
Nc1ccc(C(=O)O)c(O)c1	-4	-1	2	20	3	nt	nt
COc1cccc(CNC(=O)[C@H]2CCCN2)c1	nt	-4	nt	nt	nt	nt	nt
Cc1cccc(N(CC(=O)NC2CCCC2)C(=O)c2csnn2)c1C	-6	-4	-15	9	-24	nt	nt
O=C1N[C@@H](c2ccccc2)COC(=O)[C@H](Cc2ccc(F)cc2)C/C=C\C[C@H]1CC(=O)N(CCO)Cc1ccccc1	nt	-8	nt	nt	nt	nt	nt
CCc1ccccc1NC(=O)c1cc([N+](=O)[O-])ccc1N1CCOCC1	33*	2	-15	36	-13	-4	5
CN1C(=O)C(O)(CC(=O)/C=C/c2ccco2)c2ccccc21 (stereo unspecified)	0	2	-24	63	-9	nt	nt
Cc1cc(C)c2c(N)c(C(=O)NNC(=O)c3ccccc3)sc2n1	14	3	-20	54	-22	nt	nt
COc1cccc(CN(C)C(=O)CN2C(=O)NC(c3ccccc3)(c3ccccc3)C2=O)c1OC	nt	0	-25	8	-19	nt	nt
COc1ccc2[nH]c3c4c(ccc3c2c1)C(=O)C=CC4=O	23*	-11	nt	nt	nt	62*	80*
CNC[C@H](Cc1ccccc1)NC[C@@H](Cc1cccc2ccccc12)NCCc1ccc(C)cc1	43*	-2	23	19	25	67*	76*
CCOC(=O)C1(P(=O)(c2ccc(Cl)cc2)c2ccc(Cl)cc2)CCC1	25*	-6	-20	16	-21	9	4
CN(CC(=O)Nc1cccc(F)c1)C(=O)C1CC(=O)N(Cc2ccccc2)C1 (stereo unspecified)	-2	-5	-11	23	-2	nt	nt
Cc1ccc(S(=O)(=O)N2CCOCC2)cc1NC(=O)CN1CCC(Cc2ccccc2)CC1	37*	-5	-23	18	-23	25*	38*
SMILES	GPR7 antag	GalR3 antagonist	CHO parental Ca	OX1R antag-1	OX1R antag-2	GPR7 antag cf	MCHR1 antagonist
O=C(Nc1cccc(Cl)c1)c1cc(S(=O)(=O)NCCc2ccc(Cl)cc2)ccc1F	21*	-5	-7	7	-1	-8	43*
CCNc1ccc(C(=O)OCC(=O)NCc2ccc(C)cc2)cc1[N+](=O)[O-]	-6	-1	-16	21	-23	nt	nt
S=C(Nc1ccc(Cl)c(Cl)c1)NC1CCN(Cc2ccccc2)CC1	33*	-7	93*	0	96*	70*	94*
CCn1c(CNc2ccc(Cl)cc2)nnc1SCCN1CCCCC1	nt	-5	-22	19	-25	nt	15
CCC(C)(C(=O)NC1CCCCC1)N(Cc1ccco1)C(=O)Cc1cccs1 (stereo unspecified)	40*	-5	-19	20	-15	50*	27*
COc1cccc(NC(=O)c2sc3nc(N4CCOCC4)c4c(c3c2N)CCCC4)c1	-2	-2	5	12	-11	nt	nt
O=C(Oc1ccc(C(=S)N2CCC(O)CC2)cc1)c1ccc(Cl)cc1	26*	-5	-1	0	-16	34*	38*
COc1ccc(N=C2SCC(c3ccc([N+](=O)[O-])cc3)=NN2CCO)cc1	32*	-6	-18	5	-3	28*	40*
CSc1nnc(N2C(=O)C(O)=C(C(=O)c3ccco3)C2c2ccccc2F)s1 (stereo unspecified)	23*	-1	1	8	5	3	10
CC(C)NC(=O)c1cc(-c2ccc3c(c2)OCO3)on1	44*	-9	4	8	-33	0	12
CCCCN(C(=O)c1ccccc1OCc1ccc(F)cc1)c1c(N)n(CCC)c(=O)[nH]c1=O	30*	-2	-23	66*	11	16	9
CCCCc1cc(O)c(CCCC)c(O)c1	93*	-5	80*	8	102*	93*	96*
COc1cc(/C=C/c2nc3ccccc3c(=O)[nH]2)cc(OC)c1OC	6	-9	-15	7	-16	nt	nt
CCC(C)Sc1nc2c(c(=O)[nH]1)C(c1cccs1)C1=C(CCCC1=O)N2 (stereo unspecified)	32*	-5	-3	18	-26	25*	30*
CCOC(=O)C(Cc1ccccc1)NC(=O)CCc1nnc2ccc(N3CCOCC3)nn12 (stereo unspecified)	-5	9	7	3	-10	nt	nt
COC(=O)c1cc2c(c3c4cc(C)ccc4n(S(=O)(=O)c4ccc(OC)cc4)c13)C(=O)N(Cc1ccccc1)C2	nt	-5	nt	nt	nt	nt	nt
CCOc1ccc(NC(=O)CSc2nnc(C3CC3)n2C2CC2)cc1	nt	-2	-3	2	5	nt	nt
CC(C)(C)c1ccc(OCCOc2ccc(C(C)(C)C)cc2NC=O)c(NC=O)c1	19*	-12	69*	29	41*	29*	72*
COc1ccc(-c2cc(C(=O)N(C)Cc3ccccc3)no2)cc1OC	31*	nt	-1	23	-26	-5	-24
CC(=O)c1ccc(NC(=O)C(C)N(C)CC(=O)Nc2ccc(N3CCOCC3)cc2)cc1 (stereo unspecified)	26*	-2	-8	34	-19	13	-1
COc1ccc(CC(=O)N2CCN(C(=O)Cc3ccc(OC)cc3)CC2)cc1	-19	-3	-18	14	-32	nt	nt

Screening data (PubChem)
